The record followed here is ChEMBL document CHEMBL4334451, “Natural Alkaloid Berberine Activity against Pseudomonas aeruginosa MexXY-Mediated Aminoglycoside Resistance: In Silico and in Vitro Studies” (J Nat Prod, 2019).

Format in all cases: protein-complex assay
The target in experiment [1] is T1, MexXY/OprM (Pseudomonas aeruginosa (strain ATCC 15692 / DSM 22644 / CIP 104116 / JCM14847 / LMG 12228 / 1C / PRS 101 / PAO1)) (UniProt Q51487+Q9ZNG9+Q9ZNG8). In words: Inhibition of MexXY/OPRM in Pseudomonas aeruginosa C89 assessed as reduction in bacterial resistance to tobramycin by measuring fold reduction in tobramycin MIC at 80 ug/ml incubated for 24 to 48 hrs by broth microdilution method. Summed up:
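Tobramycin MIC by CLSI broth microdilution at 37°C, read at 24 and 48 h, with and without a fixed berberine concentration selected from checkerboard assays. Berberine stock was in 50% DMSO/50% methanol, final DMSO about 1%. A 2-fold decrease in tobramycin MIC was scored as synergy.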
On the technique in general: Dilution methods test growth across graded concentrations, often in twofold steps.

For experiment [2], the target named is T1, MexXY/OprM (Pseudomonas aeruginosa (strain ATCC 15692 / DSM 22644 / CIP 104116 / JCM14847 / LMG 12228 / 1C / PRS 101 / PAO1)). As to the kind of experiment: Inhibition of MexXY/OPRM in Pseudomonas aeruginosa C9 assessed as bacterial growth up to 320 ug/ml incubated for 24 to 48 hrs by broth microdilution method. The method, boiled down:
(§1)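 Broth microdilution per CLSI, with P. aeruginosa ATCC 27853 as reference strain, in 2-fold dilution series. Plates were incubated at 37°C and read for visible growth at 24 and 48 h. Berberine stock was in 50% DMSO/50% methanol, with final DMSO kept near 1%. Berberine was tested at 10–320 µg/ml, alone or at a fixed level with serial tobramycin.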

The target is the same in experiment [3]. In words: Inhibition of MexXY/OPRM in Pseudomonas aeruginosa C98 assessed as bacterial growth up to 320 ug/ml incubated for 24 to 48 hrs by broth microdilution method. The method, boiled down:
as §1

For experiment [4] the target is unchanged. As to the kind of experiment: Inhibition of MexXY/OPRM in Pseudomonas aeruginosa AR48 assessed as bacterial growth up to 320 ug/ml incubated for 24 to 48 hrs by broth microdilution method. Summed up:
(§2)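 Broth microdilution following CLSI guidelines, with P. aeruginosa ATCC 27853 as reference strain. Berberine was tested at 2-fold concentrations from 10 to 320 µg/ml, dissolved in 50% DMSO/50% methanol, with the top concentration set to keep final DMSO close to 1%. Plates were incubated at 37°C and read for visible growth at 24 and 48 h.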

For experiment [5] the target is unchanged. In words: Inhibition of MexXY/OPRM in Pseudomonas aeruginosa C31 assessed as bacterial growth up to 320 ug/ml incubated for 24 to 48 hrs by broth microdilution method. The method, boiled down:
as §2

Experiment [6] has the same target. As to the kind of experiment: Inhibition of MexXY/OPRM in Pseudomonas aeruginosa C52 assessed as bacterial growth up to 320 ug/ml incubated for 24 to 48 hrs by broth microdilution method. The method, boiled down:
as §2

Experiment [7] shares this target. In words: Inhibition of MexXY/OPRM in Pseudomonas aeruginosa C104 assessed as reduction in bacterial resistance to tobramycin by measuring fold reduction in tobramycin MIC at 80 ug/ml incubated for 24 to 48 hrs by broth microdilution method.
For experiment [8] the target is unchanged. As to the kind of experiment: Inhibition of MexXY/OPRM in Pseudomonas aeruginosa C60 assessed as reduction in bacterial resistance to tobramycin by measuring tobramycin MIC at 80 ug/ml incubated for 24 to 48 hrs by broth microdilution method (reference value: >128 ug/ml).
The target is the same in experiment [9]. As to the kind of experiment: Inhibition of MexXY/OPRM in Pseudomonas aeruginosa C83 assessed as reduction in bacterial resistance to tobramycin by measuring tobramycin MIC at 80 ug/ml incubated for 24 to 48 hrs by broth microdilution method (reference value: 128 ug/ml).
The target is the same in experiment [10]. In words: Inhibition of MexXY/OPRM in Pseudomonas aeruginosa C89 assessed as bacterial growth up to 320 ug/ml incubated for 24 to 48 hrs by broth microdilution method. Summed up:
as §1

For experiment [11] the target is unchanged. In words: Inhibition of MexXY/OPRM in Pseudomonas aeruginosa C89 assessed as reduction in bacterial resistance to tobramycin by measuring tobramycin MIC at 80 ug/ml incubated for 24 to 48 hrs by broth microdilution method (reference value: >128 ug/ml). Summed up: as §1
Experiment [12] has the same target. In words: Inhibition of MexXY/OPRM in Pseudomonas aeruginosa AR48 assessed as reduction in bacterial resistance to tobramycin by measuring tobramycin MIC at 80 ug/ml incubated for 24 to 48 hrs by broth microdilution method (reference value: 32 ug/ml).
For experiment [13] the target is unchanged. As to the kind of experiment: Inhibition of MexXY/OPRM in Pseudomonas aeruginosa C6 assessed as reduction in bacterial resistance to tobramycin by measuring tobramycin MIC at 80 ug/ml incubated for 24 to 48 hrs by broth microdilution method (reference value: 2 ug/ml).
For experiment [14] the target is unchanged. As to the kind of experiment: Inhibition of MexXY/OPRM in Pseudomonas aeruginosa C86 assessed as reduction in bacterial resistance to tobramycin by measuring tobramycin MIC at 80 ug/ml incubated for 24 to 48 hrs by broth microdilution method (reference value: 128 ug/ml). Summed up: as §1
Experiment [15] has the same target. In words: Inhibition of MexXY/OPRM in Pseudomonas aeruginosa C86 assessed as bacterial growth up to 320 ug/ml incubated for 24 to 48 hrs by broth microdilution method. The method, boiled down: as §1
For experiment [16] the target is unchanged. In words: Inhibition of MexXY/OPRM in Pseudomonas aeruginosa C30 assessed as reduction in bacterial resistance to tobramycin by measuring tobramycin MIC at 80 ug/ml incubated for 24 to 48 hrs by broth microdilution method (reference value: 8 ug/ml).
Experiment [17] has the same target. As to the kind of experiment: Inhibition of MexXY/OPRM in Pseudomonas aeruginosa C67 assessed as bacterial growth up to 320 ug/ml incubated for 24 to 48 hrs by broth microdilution method. Summed up:
as §2

Experiment [18] has the same target. As to the kind of experiment: Inhibition of MexXY/OPRM in Pseudomonas aeruginosa C52 assessed as reduction in bacterial resistance to tobramycin by measuring tobramycin MIC at 80 ug/ml incubated for 24 to 48 hrs by broth microdilution method (reference value: >128 ug/ml).
For experiment [19] the target is unchanged. As to the kind of experiment: Inhibition of MexXY/OPRM in Pseudomonas aeruginosa C76 assessed as bacterial growth up to 320 ug/ml incubated for 24 to 48 hrs by broth microdilution method. Summed up: as §2
The target is the same in experiment [20]. As to the kind of experiment: Inhibition of MexXY/OPRM in Pseudomonas aeruginosa C6 assessed as bacterial growth up to 320 ug/ml incubated for 24 to 48 hrs by broth microdilution method. Summed up:
as §2

For experiment [21] the target is unchanged. As to the kind of experiment: Inhibition of MexXY/OPRM in Pseudomonas aeruginosa C84 assessed as bacterial growth up to 320 ug/ml incubated for 24 to 48 hrs by broth microdilution method. The method, boiled down: as §1
For experiment [22] the target is unchanged. As to the kind of experiment: Inhibition of MexXY/OPRM in Pseudomonas aeruginosa C54 assessed as reduction in bacterial resistance to tobramycin by measuring tobramycin MIC at 80 ug/ml incubated for 24 to 48 hrs by broth microdilution method (reference value: 32 ug/ml).
For experiment [23] the target is unchanged. In words: Inhibition of MexXY/OPRM in Pseudomonas aeruginosa C104 assessed as bacterial growth up to 320 ug/ml incubated for 24 to 48 hrs by broth microdilution method. The method, boiled down: as §2
The target is the same in experiment [24]. In words: Inhibition of MexXY/OPRM in Pseudomonas aeruginosa C15 assessed as reduction in bacterial resistance to tobramycin by measuring tobramycin MIC at 80 ug/ml incubated for 24 to 48 hrs by broth microdilution method (reference value: 8 ug/ml).

Activity calls are given as the source filed them. The calls are words filed in the database; no cut-off is given here.

Regarding `COc1ccc2cc3[n+](cc2c1OC)CCc1cc2c(cc1-3)OCO2` [BERBERINE], the fold change (FC) in experiment [1] and in experiment [7] was above 2 throughout. Further, the inhibition entry in [2], in [3], in experiment [4], in experiment [5], in [6] and in experiment [10] was “inactive” in each case. The inhibition result in experiment [15], in experiment [17], in experiment [19], in [20], in experiment [21] and in experiment [23] was “inactive” throughout. In addition, the MIC in experiment [8] stood at 64 µg/mL; in [9] it was 32 µg/mL; in experiment [11] it was 64 µg/mL; in experiment [12], 8 µg/mL; in [13], 0.5 µg/mL; in [14] it was 16 µg/mL. Also, the MIC in [16] was found to be 8 µg/mL; in experiment [18] it was 128 µg/mL; in experiment [22] it was 16 µg/mL; in experiment [24] it was 8 µg/mL.
